The values below come from ChEMBL document CHEMBL1126202, “Dual-action penems and carbapenems” (J Med Chem, 1992).

Some results are limits rather than exact numbers.

One assay has as its system Clostridioides difficile. In words: In vitro antibacterial activity against Clostridium difficile 651. The class given is functional.
In assay [1] the test system is Serratia marcescens. The assay can be described thus: In vitro antibacterial activity against serratia marcescens SM (constitutive beta-lactamase producer). It is filed as functional. In outline:
(§1)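 MIC was determined by agar dilution on Mueller-Hinton agar. Serial 2-fold aqueous dilutions were diluted 10-fold in agar to give final concentrations of 128 to 0.0156 μg/mL. Plates were inoculated by Steers replicator with overnight broth cultures diluted 100-fold.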

The target in assay [2] is Penicillin-binding protein 4 (Staphylococcus aureus) (UniProt P72355). The assay can be described thus: Concentration inhibiting [14C]- Penicillin G binding to Staphylococcus aureus ATCC 29213 Penicillin binding protein 4 41 kDa.
The subject of assay [3] is Bacteroides fragilis. In words: In vitro antibacterial activity against bacteroides fragilis S2. The class given is functional. A digest of the protocol:
(§2)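 Anaerobic MIC, run in microtiter plates in Schaedler's broth supplemented with coenzyme I and hemin. Incubated in an oxygen-free hydrogen–carbon dioxide atmosphere.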

In assay [4] the test system is Bacteroides fragilis. In words: In vitro antibacterial activity against Bacteroides fragilis F117A. It is filed as functional. A digest of the protocol: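 MIC by broth dilution in microtiter plates, run in an oxygen-free hydrogen–carbon dioxide atmosphere. Medium: Schaedler's broth with coenzyme I and hemin added.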
The subject of assay [5] is Escherichia coli. In words: In vitro antibacterial activity against Escherichia coli 25922. The class given is functional. In outline:
as §1

Assay [6] concerns Escherichia coli. The assay can be described thus: Minimum inhibitory concentration of the Penicillin G binding to Escherichia coli UB1005 PBPs.
Assay [7] deals with T1, Penicillin-binding protein 1 (Staphylococcus aureus (strain COL)) (UniProt F4NA86).
T1 sequence (whole entry): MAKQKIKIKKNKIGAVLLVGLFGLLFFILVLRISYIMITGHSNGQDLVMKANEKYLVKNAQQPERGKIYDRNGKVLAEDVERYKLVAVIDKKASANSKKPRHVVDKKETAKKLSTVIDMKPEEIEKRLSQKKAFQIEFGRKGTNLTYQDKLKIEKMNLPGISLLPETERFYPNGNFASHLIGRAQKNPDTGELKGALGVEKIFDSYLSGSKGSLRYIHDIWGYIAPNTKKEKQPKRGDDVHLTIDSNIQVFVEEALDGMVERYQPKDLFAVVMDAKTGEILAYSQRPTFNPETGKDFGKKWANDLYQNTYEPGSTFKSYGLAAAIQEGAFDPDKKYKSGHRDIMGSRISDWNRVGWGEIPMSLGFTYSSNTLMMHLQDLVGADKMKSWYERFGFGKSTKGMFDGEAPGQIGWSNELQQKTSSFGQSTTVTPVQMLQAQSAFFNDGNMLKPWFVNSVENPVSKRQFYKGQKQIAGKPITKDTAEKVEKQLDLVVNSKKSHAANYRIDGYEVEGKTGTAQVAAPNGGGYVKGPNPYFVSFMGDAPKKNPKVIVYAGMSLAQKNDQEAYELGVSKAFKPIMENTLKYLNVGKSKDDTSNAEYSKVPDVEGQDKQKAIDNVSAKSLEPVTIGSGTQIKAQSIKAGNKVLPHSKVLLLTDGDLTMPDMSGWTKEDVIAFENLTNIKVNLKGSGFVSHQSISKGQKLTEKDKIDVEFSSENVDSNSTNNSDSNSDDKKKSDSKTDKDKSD
The assay can be described thus: Concentration inhibiting [14C]- Penicillin G binding to Staphylococcus aureus ATCC 29213 Penicillin binding protein 1, 87 kDa.

In assay [8] the test system is Staphylococcus aureus. In words: Minimum inhibitory concentration to the Penicillin G binding to Staphylococcus aureus ATCC 29213 Penicillin binding protein.
For assay [9], the system named is Hathewaya histolytica. The assay can be described thus: In vitro antibacterial activity against clostridium histolyticum 503-86. It is filed as functional. In outline: as §2
For the next assay, the system named is Citrobacter freundii. The assay can be described thus: In vitro antibacterial activity against citrobacter freundii BS-16 (constitutive beta-lactamase producer). The class given is functional. A digest of the protocol: as §1
The target in assay [10] is T2, Penicillin-binding protein 2b (Staphylococcus aureus) (UniProt Q9XDB3).
T2 sequence (whole entry): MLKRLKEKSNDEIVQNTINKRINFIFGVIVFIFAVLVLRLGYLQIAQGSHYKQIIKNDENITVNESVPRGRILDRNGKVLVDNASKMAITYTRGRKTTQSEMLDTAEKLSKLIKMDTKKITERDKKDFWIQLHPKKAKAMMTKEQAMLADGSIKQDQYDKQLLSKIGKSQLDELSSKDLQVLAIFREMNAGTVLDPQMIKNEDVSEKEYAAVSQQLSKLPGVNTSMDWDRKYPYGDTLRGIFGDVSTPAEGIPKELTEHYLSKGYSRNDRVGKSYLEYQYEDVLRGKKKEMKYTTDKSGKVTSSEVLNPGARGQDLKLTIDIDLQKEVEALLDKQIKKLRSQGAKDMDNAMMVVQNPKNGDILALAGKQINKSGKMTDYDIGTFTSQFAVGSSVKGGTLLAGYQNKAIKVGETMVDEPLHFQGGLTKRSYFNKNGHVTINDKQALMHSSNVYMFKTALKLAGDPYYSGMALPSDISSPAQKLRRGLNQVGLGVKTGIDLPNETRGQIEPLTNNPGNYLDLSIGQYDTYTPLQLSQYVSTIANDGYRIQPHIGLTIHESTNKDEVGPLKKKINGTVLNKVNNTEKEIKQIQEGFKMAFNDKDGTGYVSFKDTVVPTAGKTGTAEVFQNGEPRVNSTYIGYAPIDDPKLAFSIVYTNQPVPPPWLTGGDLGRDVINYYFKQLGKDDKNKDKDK
In words: Concentration inhibiting [14C]- Penicillin G binding to Staphylococcus aureus ATCC 29213 Penicillin binding protein 3, 85 kDa.

Assay [11] addresses Penicillin-binding protein 1A (Escherichia coli K-12) (UniProt P02918). The assay can be described thus: Concentration inhibiting [14C]- Penicillin G binding to Escherichia coli UB1005 PBP1a (penicillin binding protein) 90 kDa.
For a further assay, the system named is Enterobacter cloacae. The assay can be described thus: In vitro antibacterial activity against enterobacter cloacae P99 (constitutive beta-lactamase producer). It is filed as functional. In outline:
as §1

A further assay relates to Pseudomonas aeruginosa. The assay can be described thus: In vitro antibacterial activity against Ps. aeruginosa 18SH (constitutive beta-lactamase producer). It is filed as functional. In outline: as §1
For assay [12], the target named is T1, Penicillin-binding protein 1 (Staphylococcus aureus (strain COL)). The assay can be described thus: Concentration inhibiting [14C]- Penicillin G binding to Staphylococcus aureus ATCC 29213 Penicillin binding protein 1 87 kDa.
Assay [13] has as its system Escherichia coli. The assay can be described thus: Minimum inhibitory concentration inhibiting [14C]- Penicillin G binding to Escherichia coli UB1005 PBPs.
Assay [14] concerns Staphylococcus aureus. The assay can be described thus: Minimum inhibitory concentration to the Penicillin G binding to Staphylococcus aureus ATCC 29213 PBPs.
The test system of assay [15] is Hathewaya histolytica. The assay can be described thus: In vitro antibacterial activity against Clostridium histolyticum 503-86. The class given is functional.
A further assay relates to Streptococcus pneumoniae. In words: In vitro antibacterial activity against Streptococcus pneumoniae 6301. It is filed as functional. In outline: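 Streptococcal MICs were determined by agar dilution on brain heart infusion agar supplemented with 20 units/mL bovine liver catalase. Final concentrations were 128 to 0.0156 μg/mL from 2-fold dilutions. Inocula were overnight broth cultures diluted 100-fold, applied by Steers replicator.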

Assay [16] relates to Serratia marcescens. The assay can be described thus: In vitro antibacterial activity against Serratia marcescens SM (constitutive beta-lactamase producer). It is filed as functional. A digest of the protocol: as §1
The subject of assay [17] is Staphylococcus aureus. The assay can be described thus: Minimum inhibitory concentration to the compound inhibiting [14C]- Penicillin G binding to Staphylococcus aureus ATCC 29213 Penicillin binding protein.
In another assay the test system is Klebsiella pneumoniae. The assay can be described thus: In vitro antibacterial activity against Klebsiella pneumoniae A. It is filed as functional. A digest of the protocol: as §1
In a further assay the test system is Proteus vulgaris. In words: In vitro antibacterial activity against Proteus vulgaris ATCC 6380 (constitutive beta-lactamase producer). It is filed as functional. In outline:
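Proteus MICs were determined by agar dilution on Mueller-Hinton agar containing 3% agar. Plates were replicator-inoculated with 100-fold-diluted overnight broth cultures.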

Chain of Penicillin-binding protein 1A (Escherichia coli K-12) (P02918 whole entry, looked up): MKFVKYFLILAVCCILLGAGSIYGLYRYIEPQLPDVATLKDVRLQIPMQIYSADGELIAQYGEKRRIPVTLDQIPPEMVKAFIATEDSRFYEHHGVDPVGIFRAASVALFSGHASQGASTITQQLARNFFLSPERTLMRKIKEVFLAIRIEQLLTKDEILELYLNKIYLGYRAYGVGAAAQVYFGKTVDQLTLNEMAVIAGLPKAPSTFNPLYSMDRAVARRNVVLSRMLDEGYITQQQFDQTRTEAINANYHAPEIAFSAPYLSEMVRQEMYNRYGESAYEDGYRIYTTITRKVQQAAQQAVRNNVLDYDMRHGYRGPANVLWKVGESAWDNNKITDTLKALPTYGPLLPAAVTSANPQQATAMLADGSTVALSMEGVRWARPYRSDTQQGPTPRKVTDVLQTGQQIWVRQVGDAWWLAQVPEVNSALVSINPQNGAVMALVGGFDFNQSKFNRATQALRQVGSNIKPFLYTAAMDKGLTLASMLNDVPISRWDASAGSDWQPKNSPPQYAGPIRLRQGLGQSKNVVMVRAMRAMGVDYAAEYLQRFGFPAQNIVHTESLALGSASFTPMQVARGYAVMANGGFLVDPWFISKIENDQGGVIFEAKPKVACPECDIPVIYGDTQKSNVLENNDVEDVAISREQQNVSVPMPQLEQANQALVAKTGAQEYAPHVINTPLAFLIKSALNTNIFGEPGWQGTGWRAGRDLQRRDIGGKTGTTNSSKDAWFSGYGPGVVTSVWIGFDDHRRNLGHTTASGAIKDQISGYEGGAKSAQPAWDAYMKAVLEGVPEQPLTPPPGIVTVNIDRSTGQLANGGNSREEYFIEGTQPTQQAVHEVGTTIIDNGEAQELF

What is called IC90 is the point of the concentration-response curve where the effect stands at 90%. Low values mean an effect from little substance, high ones a need for much substance. Regarding `C[C@@H](O)[C@H]1C(=O)N2C(C(=O)[O-])=C(COC(=O)N3CCN(c4cc5c(cc4F)c(=O)c(C(=O)O)cn5C4CC4)CC3)S[C@H]12.[Na+]`, the MIC in the assay with Clostridioides difficile was found to be 4 µg/mL; against Serratia marcescens [1] it was 0.25 µg/mL; in the assay on Bacteroides fragilis [3] it was 16 µg/mL; in the assay on Bacteroides fragilis [4], 1 µg/mL; against Escherichia coli [5] it was 0.06 µg/mL; with Escherichia coli [6] it was 4 µg/mL. Besides, the MIC came to 0.25 µg/mL in the assay with Staphylococcus aureus [8], 0.25 µg/mL in the assay with Hathewaya histolytica [9], 0.125 µg/mL with Citrobacter freundii and 0.0625 µg/mL in the assay with Enterobacter cloacae. Moreover, the IC90 in assay [2], in assay [7], in assay [10] and in assay [11] was 2 µg/mL in each case.

Turning to `C[C@@H](O)[C@H]1C(=O)N2C(C(=O)[O-])=C(COC(=O)c3cn(CCF)c4c(F)c(N5CCN(C)CC5)c(F)cc4c3=O)S[C@H]12.[Na+]`, the MIC against Pseudomonas aeruginosa is 4 µg/mL; in the assay on Clostridioides difficile it was 0.5 µg/mL; against Serratia marcescens [1], 0.5 µg/mL; with Bacteroides fragilis [3] it was less than 0.125 µg/mL; in the assay with Escherichia coli [5] it was 0.25 µg/mL; in the assay with Escherichia coli [13], 2 µg/mL. Further, the MIC against Hathewaya histolytica [9] was less than 0.125 µg/mL; against Citrobacter freundii, 0.5 µg/mL; with Staphylococcus aureus [14], 0.125 µg/mL; against Enterobacter cloacae it was 0.5 µg/mL. The values for the 90% effect concentration (IC90) in assay [12] and in [11] were 0.5 µg/mL and 2 µg/mL, respectively.

For `C[C@@H](O)[C@H]1C(=O)N2C(C(=O)[O-])=C(CO)S[C@H]12.[Na+]`, the MIC in the assay on Hathewaya histolytica [15] is less than 0.125 µg/mL; against Streptococcus pneumoniae it was 0.125 µg/mL; with Serratia marcescens [16], 8 µg/mL; against Bacteroides fragilis [4], 64 µg/mL; against Staphylococcus aureus [17], 0.25 µg/mL; in the assay with Klebsiella pneumoniae, 4 µg/mL. Also, in the assay on Proteus vulgaris, the MIC turned out to be 8 µg/mL. Also, the IC90 in assay [7] turned out to be 30 µg/mL.
